Measured values from ChEMBL document CHEMBL3621201, “Improving the Selectivity of Engineered Protease Inhibitors: Optimizing the P2 Prime Residue Using a Versatile Cyclic Peptide Library” (J Med Chem, 2015).
Active and inactive are the calls of the source. The calls are words filed in the database; no cut-off is given here. Bridge positions count the residues as written; N and C are the ends. Peptide text beside a SMILES is read from it.

Experiments:
[1] = target: Kallikrein-5 (Homo sapiens) (UniProt Q9Y337); experiment: Inhibition of KLK5 (unknown origin) expressed in Pichia pastoris X33 at 50 nM using Ac-YRSR-pNA by spectrophotometry method
Kallikrein-4 [2] = target: T1, Kallikrein-4 (Homo sapiens, UniProt Q9Y5K2); experiment: Inhibition of KLK4 (unknown origin) expressed in Sf9 cells at 25 nM using FVQRpNA substrate by spectrophotometry method
Prothrombin [3] = target: T2, Prothrombin (Homo sapiens, UniProt P00734); experiment: Inhibition of alpha-thrombin (unknown origin) at 25 uM using Ac-ATPRpNA substrate by spectrophotometry method
Kallikrein-7 [4] = target: T3, Kallikrein-7 (Homo sapiens, UniProt P49862); experiment: Inhibition of KLK7 (unknown origin) expressed in Pichia pastoris X33 at 200 nM using KHLY-pNA substrate by spectrophotometry method
Target sequence in this assay (P49862 30-253 limits assumed): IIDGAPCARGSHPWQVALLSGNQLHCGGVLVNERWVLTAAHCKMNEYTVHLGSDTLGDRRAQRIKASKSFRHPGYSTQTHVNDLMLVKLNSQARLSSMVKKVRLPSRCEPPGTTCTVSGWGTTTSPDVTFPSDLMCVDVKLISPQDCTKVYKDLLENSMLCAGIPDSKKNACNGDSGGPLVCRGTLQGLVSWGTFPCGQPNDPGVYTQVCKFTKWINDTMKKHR

Kallikrein-5 = target: T4, Kallikrein-5 (Homo sapiens, UniProt Q9Y337); experiment: Inhibition of KLK5 (unknown origin) expressed in Pichia pastoris X33 using Ac-YRSR-pNA by spectrophotometry method
T4 sequence (Q9Y337 whole entry): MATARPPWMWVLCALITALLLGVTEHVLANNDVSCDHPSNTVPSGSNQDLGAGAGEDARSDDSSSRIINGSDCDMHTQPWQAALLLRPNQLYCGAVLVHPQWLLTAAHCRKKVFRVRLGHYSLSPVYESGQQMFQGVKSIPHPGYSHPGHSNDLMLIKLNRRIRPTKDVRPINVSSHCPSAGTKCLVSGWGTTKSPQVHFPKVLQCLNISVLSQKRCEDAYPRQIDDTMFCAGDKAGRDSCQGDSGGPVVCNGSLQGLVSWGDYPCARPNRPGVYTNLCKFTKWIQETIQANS
How it was run: (§1)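 Inhibition constants were measured in 0.1 M Tris pH 8.0, 0.1 M NaCl, 0.005% Triton X-100 with 100 µM peptide-pNA substrate. Protease-specific additives were also included. Absorbance at 405 nm was read every 10 s over 300 s. Rates were compared with no-inhibitor controls, and Morrison Ki was fitted by non-linear regression.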

Kallikrein-7 [5] = target: T3, Kallikrein-7; experiment: Inhibition of KLK7 (unknown origin) expressed in Pichia pastoris X33 using KHLY-pNA substrate by spectrophotometry method; how it was run: as §1
Target sequence in this assay (P49862 whole entry): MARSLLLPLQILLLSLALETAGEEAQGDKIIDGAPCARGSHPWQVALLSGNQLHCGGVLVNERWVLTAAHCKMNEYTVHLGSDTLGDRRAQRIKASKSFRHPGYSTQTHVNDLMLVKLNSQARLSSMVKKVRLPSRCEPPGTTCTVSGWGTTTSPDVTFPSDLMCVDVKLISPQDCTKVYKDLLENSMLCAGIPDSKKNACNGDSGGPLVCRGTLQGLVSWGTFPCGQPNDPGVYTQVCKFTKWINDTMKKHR

[6] = target: T5, Suppressor of tumorigenicity 14 protein (Homo sapiens) (UniProt Q9Y5Y6); experiment: Inhibition of matriptase (unknown origin) at 10 uM using Ac-RQFRpNA substrate by spectrophotometry method
T5 sequence (whole entry): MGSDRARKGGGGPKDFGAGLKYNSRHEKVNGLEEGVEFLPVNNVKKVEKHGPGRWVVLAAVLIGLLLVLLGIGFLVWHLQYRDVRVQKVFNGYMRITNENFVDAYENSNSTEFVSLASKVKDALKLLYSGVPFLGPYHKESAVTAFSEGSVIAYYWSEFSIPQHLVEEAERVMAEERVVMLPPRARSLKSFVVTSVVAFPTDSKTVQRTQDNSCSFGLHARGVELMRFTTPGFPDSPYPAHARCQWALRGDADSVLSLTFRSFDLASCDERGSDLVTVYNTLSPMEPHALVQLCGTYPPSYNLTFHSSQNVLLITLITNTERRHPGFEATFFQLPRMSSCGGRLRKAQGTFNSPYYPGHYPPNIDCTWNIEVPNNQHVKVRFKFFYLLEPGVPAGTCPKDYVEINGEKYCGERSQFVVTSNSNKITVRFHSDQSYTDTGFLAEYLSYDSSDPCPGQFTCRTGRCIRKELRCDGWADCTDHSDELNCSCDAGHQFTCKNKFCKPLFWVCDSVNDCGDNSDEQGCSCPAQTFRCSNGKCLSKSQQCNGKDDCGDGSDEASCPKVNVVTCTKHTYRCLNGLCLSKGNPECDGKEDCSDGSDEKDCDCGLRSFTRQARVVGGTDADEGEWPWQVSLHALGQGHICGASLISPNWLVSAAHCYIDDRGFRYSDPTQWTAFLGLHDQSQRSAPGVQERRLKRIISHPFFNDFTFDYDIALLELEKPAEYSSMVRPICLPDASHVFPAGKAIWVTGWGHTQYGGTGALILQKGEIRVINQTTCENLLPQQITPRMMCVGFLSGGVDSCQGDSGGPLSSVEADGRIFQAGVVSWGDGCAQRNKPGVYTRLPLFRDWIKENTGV

Plasminogen [7] = target: T6, Plasminogen (Homo sapiens, UniProt P00747); experiment: Inhibition of plasmin (unknown origin) using Ac-RM(O2)YRpNA substrate by spectrophotometry method; how it was run: as §1
Trypsin [8] = target: T7, Trypsin (Homo sapiens, UniProt P07477+P07478+P35030); experiment: Inhibition of beta-trypsin (unknown origin) using Bz-FVRpNA substrate by spectrophotometry method; type: protein assay; how it was run: as §1
Prothrombin [9] = target: T2, Prothrombin; experiment: Inhibition of alpha-thrombin (unknown origin) using Ac-ATPRpNA substrate by spectrophotometry method; how it was run: as §1
[10] = target: Coagulation factor X (Homo sapiens) (UniProt P00742); experiment: Inhibition of factor 10a (unknown origin) at 50 uM using Ac-QRSRpNA substrate by spectrophotometry method
[11] = target: T8, Coagulation factor XII (Homo sapiens) (UniProt P00748); experiment: Inhibition of factor 12a-alpha (unknown origin) at 10 uM using Ac-QRFRpNA substrate by spectrophotometry method
T8 sequence (whole entry): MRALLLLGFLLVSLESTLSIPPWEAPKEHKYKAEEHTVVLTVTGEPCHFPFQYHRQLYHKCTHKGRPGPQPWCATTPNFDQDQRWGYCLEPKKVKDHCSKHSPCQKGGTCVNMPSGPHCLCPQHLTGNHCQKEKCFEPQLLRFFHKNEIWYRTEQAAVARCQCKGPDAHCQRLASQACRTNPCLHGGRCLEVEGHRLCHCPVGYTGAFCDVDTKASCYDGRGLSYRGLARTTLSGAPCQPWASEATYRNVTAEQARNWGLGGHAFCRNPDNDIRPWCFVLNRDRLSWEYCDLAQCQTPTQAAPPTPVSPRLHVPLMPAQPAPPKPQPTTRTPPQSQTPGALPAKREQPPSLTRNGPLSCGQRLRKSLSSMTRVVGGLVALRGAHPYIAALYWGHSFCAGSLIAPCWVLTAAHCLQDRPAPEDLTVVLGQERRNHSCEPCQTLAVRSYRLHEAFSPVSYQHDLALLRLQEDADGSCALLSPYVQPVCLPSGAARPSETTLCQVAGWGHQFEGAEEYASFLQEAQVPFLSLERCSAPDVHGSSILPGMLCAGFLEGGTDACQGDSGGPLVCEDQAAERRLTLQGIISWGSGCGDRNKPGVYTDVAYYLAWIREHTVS

[12] = target: Coagulation factor XI (Homo sapiens) (UniProt P03951); experiment: Inhibition of factor 11a (unknown origin) at 10 uM using Bz-FVRpNA substrate by spectrophotometry method
[13] = target: Serine protease 1 (Homo sapiens) (UniProt P07477); experiment: Inhibition of beta-trypsin (unknown origin) at 25 nM using Bz-FVRpNA substrate by spectrophotometry method
Kallikrein-4 [14] = target: T1, Kallikrein-4; experiment: Inhibition of KLK4 (unknown origin) expressed in Sf9 cells using FVQRpNA substrate by spectrophotometry method; how it was run: as §1
Plasminogen [15] = target: T6, Plasminogen; experiment: Inhibition of plasmin (unknown origin) at 50 uM using Ac-RM(O2)YRpNA substrate by spectrophotometry method
Homo sapiens = organism: Homo sapiens; experiment: Inhibition of alpha chymotrypsin (unknown origin) at 25 uM using Ac-GRPY-pNA by spectrophotometry method
Trypsin [16] = target: T7, Trypsin; experiment: Inhibition of trypsin (unknown origin); type: protein assay

T6 sequence (P00747 97-580 limits assumed): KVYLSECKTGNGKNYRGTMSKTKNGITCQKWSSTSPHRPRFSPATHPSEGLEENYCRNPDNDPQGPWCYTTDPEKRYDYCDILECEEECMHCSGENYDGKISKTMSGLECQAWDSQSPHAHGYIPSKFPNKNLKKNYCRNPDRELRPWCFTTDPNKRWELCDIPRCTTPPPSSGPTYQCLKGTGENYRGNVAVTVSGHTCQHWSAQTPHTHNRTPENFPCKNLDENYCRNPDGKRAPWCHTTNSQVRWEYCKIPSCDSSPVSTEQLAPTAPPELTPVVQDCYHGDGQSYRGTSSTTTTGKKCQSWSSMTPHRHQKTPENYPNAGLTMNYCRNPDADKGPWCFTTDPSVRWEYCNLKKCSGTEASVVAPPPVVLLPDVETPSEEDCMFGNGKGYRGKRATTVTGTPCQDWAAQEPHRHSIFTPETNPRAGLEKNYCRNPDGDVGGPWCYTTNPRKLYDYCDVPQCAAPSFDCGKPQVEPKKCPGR
T6 sequence (P00747 581-810 limits assumed): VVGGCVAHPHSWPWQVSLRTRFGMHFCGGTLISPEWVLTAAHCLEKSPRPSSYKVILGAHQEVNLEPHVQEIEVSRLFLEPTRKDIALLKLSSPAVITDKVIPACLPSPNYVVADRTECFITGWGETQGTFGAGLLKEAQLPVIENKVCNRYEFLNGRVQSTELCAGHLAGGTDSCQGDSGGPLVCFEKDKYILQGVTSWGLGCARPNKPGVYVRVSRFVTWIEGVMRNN
T1 sequence (Q9Y5K2 whole entry): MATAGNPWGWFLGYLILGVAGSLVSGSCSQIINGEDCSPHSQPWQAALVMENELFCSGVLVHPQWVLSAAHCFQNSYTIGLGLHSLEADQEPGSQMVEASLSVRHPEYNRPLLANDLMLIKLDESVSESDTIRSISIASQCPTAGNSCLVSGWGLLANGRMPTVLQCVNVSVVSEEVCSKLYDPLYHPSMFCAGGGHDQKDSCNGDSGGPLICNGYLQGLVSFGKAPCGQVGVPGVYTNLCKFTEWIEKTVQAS
Chain of Coagulation factor XI (Homo sapiens) (P03951 19-387 limits assumed): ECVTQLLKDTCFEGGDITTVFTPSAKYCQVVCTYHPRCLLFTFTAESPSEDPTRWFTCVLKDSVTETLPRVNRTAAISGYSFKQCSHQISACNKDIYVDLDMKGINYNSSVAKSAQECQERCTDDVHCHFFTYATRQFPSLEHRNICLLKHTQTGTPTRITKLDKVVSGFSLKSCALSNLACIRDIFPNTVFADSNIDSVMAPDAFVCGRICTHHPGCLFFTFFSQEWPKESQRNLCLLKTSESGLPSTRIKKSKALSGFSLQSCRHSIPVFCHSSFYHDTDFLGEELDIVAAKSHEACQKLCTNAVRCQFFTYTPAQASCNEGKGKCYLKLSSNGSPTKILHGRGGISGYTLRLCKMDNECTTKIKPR
Chain of Coagulation factor XI (Homo sapiens) (P03951 388-625 limits assumed): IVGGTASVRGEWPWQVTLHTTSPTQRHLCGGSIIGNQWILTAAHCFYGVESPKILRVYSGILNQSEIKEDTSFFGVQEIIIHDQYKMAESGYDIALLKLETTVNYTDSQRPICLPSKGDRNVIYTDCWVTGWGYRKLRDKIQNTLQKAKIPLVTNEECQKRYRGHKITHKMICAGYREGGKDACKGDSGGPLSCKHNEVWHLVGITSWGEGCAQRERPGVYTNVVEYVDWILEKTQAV
Chain of Serine protease 1 (Homo sapiens) (P07477 whole entry): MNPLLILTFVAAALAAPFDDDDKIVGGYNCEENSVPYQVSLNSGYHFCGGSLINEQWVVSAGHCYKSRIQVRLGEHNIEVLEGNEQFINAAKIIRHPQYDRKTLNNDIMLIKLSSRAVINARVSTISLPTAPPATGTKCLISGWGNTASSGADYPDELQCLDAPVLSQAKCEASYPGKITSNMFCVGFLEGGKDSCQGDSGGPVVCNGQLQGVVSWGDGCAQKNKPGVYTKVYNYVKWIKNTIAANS
Chain of Coagulation factor X (Homo sapiens) (P00742 41-179 limits assumed): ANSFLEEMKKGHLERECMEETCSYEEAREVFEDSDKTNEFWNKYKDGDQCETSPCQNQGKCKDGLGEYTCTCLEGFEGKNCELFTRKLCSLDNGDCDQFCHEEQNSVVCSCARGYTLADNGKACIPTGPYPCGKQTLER
Chain of Coagulation factor X (Homo sapiens) (P00742 235-488 limits assumed): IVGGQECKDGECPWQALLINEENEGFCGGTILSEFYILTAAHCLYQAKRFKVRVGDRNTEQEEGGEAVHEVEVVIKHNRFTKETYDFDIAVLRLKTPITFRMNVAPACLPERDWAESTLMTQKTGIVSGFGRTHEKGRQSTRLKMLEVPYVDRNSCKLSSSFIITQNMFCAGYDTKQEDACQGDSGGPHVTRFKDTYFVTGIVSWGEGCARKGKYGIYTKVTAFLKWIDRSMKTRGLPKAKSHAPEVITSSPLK

For `CC[C@H](C)[C@@H]1NC(=O)[C@@H]2CCCN2C(=O)[C@@H]2CCCN2C(=O)[C@H](CC(N)=O)NC(=O)[C@H](CO)NC(=O)[C@H](CCCNC(=N)N)NC(=O)[C@H]([C@@H](C)O)NC(=O)[C@@H]2CSSC[C@H](NC1=O)C(=O)N[C@@H](CC(N)=O)C(=O)N1CCC[C@H]1C(=O)N[C@@H](CC(N)=O)C(=O)NCC(=O)N[C@@H]([C@@H](C)O)C(=O)N2` (cyclo(CNPNGTCTRSNPPI); disulfide 1-7), the inhibition [1] was 93%, the inhibition (Kallikrein-4 [2]) was “Active” and the inhibition (Prothrombin [3]) was 49%. The inhibition (Kallikrein-7 [4]) was 97%, the Ki (Kallikrein-5) was 5.2 nM and the Ki (Kallikrein-7 [5]) was 0.8 nM. It also gave an inhibition [6] of 37%.
`CC[C@H](C)[C@@H]1NC(=O)[C@@H]2CCCN2C(=O)[C@@H]2CCCN2C(=O)[C@H]([C@@H](C)CC)NC(=O)[C@H](CO)NC(=O)[C@H](CCCNC(=N)N)NC(=O)[C@H]([C@@H](C)O)NC(=O)[C@@H]2CSSC[C@H](NC1=O)C(=O)N[C@@H](Cc1ccccc1)C(=O)N1CCC[C@H]1C(=O)N[C@H](C(=O)O)CC(=O)NCC(=O)N[C@@H](CCCNC(=N)N)C(=O)N2` (GRCTRSIPPICFPD-OH; disulfide 3-11; lactam N-14) was tested, and the Ki (Plasminogen [7]) was 121 nM, the Ki (Trypsin [8]) was 0.03 nM and the Ki (Prothrombin [9]) was 381 nM.
`CC[C@H](C)[C@@H]1NC(=O)[C@@H]2CCCN2C(=O)[C@@H]2CCCN2C(=O)[C@H](Cc2ccc(O)cc2)NC(=O)[C@H](CO)NC(=O)[C@H](CCCNC(=N)N)NC(=O)[C@H]([C@@H](C)O)NC(=O)[C@@H]2CSSC[C@H](NC1=O)C(=O)N[C@@H](CC(N)=O)C(=O)N1CCC[C@H]1C(=O)N[C@@H](CC(N)=O)C(=O)NCC(=O)N[C@@H]([C@@H](C)O)C(=O)N2` (cyclo(CNPNGTCTRSYPPI); disulfide 1-7) was tested, and the inhibition [1] was “Active”, the inhibition [10] was 26% and the inhibition (Prothrombin [3]) was 62%. It also gave an inhibition [11] of 75%.
In the case of `CC[C@H](C)[C@@H]1NC(=O)[C@@H]2CCCN2C(=O)[C@@H]2CCCN2C(=O)[C@H](CC(=O)O)NC(=O)[C@H](CO)NC(=O)[C@H](CCCNC(=N)N)NC(=O)[C@H]([C@@H](C)O)NC(=O)[C@@H]2CSSC[C@H](NC1=O)C(=O)N[C@@H](CC(N)=O)C(=O)N1CCC[C@H]1C(=O)N[C@@H](CC(N)=O)C(=O)NCC(=O)N[C@@H]([C@@H](C)O)C(=O)N2` (cyclo(CNPNGTCTRSDPPI); disulfide 1-7), the inhibition (Kallikrein-4 [2]) is reported as “inactive”, the inhibition [10] is reported as 31% and the inhibition [12] is reported as 34%. For the same molecule, the inhibition [6] was 29% and the inhibition [13] was “inactive”.
With `CC[C@H](C)[C@@H]1NC(=O)[C@@H]2CSSC[C@H](NC(=O)[C@H]([C@@H](C)CC)NC(=O)[C@@H]3CCCN3C(=O)[C@@H]3CCCN3C(=O)[C@H]([C@@H](C)CC)NC(=O)[C@H](CO)NC(=O)[C@H](CCCNC(=N)N)NC1=O)C(=O)N[C@@H](CC(N)=O)C(=O)N1CCC[C@H]1C(=O)N[C@@H](CC(N)=O)C(=O)NCC(=O)N[C@@H](Cc1c[nH]c3ccccc13)C(=O)N2` (cyclo(CIRSIPPICNPNGW); disulfide 1-9) the Ki (Kallikrein-5) was 362 nM, the Ki (Trypsin [8]) was 379 nM and the Ki (Kallikrein-4 [14]) was 9 nM.
Work on `CC[C@H](C)[C@@H]1NC(=O)[C@@H]2CSSC[C@H](NC(=O)[C@H]([C@@H](C)CC)NC(=O)[C@@H]3CCCN3C(=O)[C@@H]3CCCN3C(=O)[C@H](CCCCN)NC(=O)[C@H](CO)NC(=O)[C@H](CCCNC(=N)N)NC1=O)C(=O)N[C@@H](CC(N)=O)C(=O)N1CCC[C@H]1C(=O)N[C@@H](CC(N)=O)C(=O)NCC(=O)N[C@@H](Cc1c[nH]c3ccccc13)C(=O)N2` (cyclo(CIRSKPPICNPNGW); disulfide 1-9) yielded a Ki (Kallikrein-5) greater than 50000 nM, a Ki (Trypsin [8]) of 3200 nM and a Ki (Kallikrein-4 [14]) of 19.9 nM.
`C[C@@H](O)[C@@H]1NC(=O)[C@@H](NC(=O)[C@H](CCCNC(=N)N)NC(=O)CN)CSSC[C@@H](C(=O)N[C@@H](Cc2cnc[nH]2)C(=O)O)NC(=O)[C@H](CCCNC(=N)N)NC(=O)[C@@H]2CCCN2C(=O)[C@@H]2CCCN2C(=O)[C@H](CC(=O)O)NC(=O)[C@H](CO)NC(=O)[C@H](CCCCN)NC1=O` (H-GRCTKSDPPRCH-OH; disulfide 3-11) gave a Ki (Plasminogen [7]) of 17100 nM, a Ki (Trypsin [8]) of 2830 nM and a Ki (Prothrombin [9]) greater than 50000 nM.
`CC[C@H](C)[C@@H]1NC(=O)[C@@H]2CCCN2C(=O)[C@@H]2CCCN2C(=O)[C@H](Cc2ccc(O)cc2)NC(=O)[C@H](CO)NC(=O)[C@H](CCCNC(=N)N)NC(=O)[C@H]([C@@H](C)O)NC(=O)[C@@H]2CSSC[C@H](NC1=O)C(=O)N[C@@H](Cc1ccccc1)C(=O)N1CCC[C@H]1C(=O)N[C@H](C(=O)O)CC(=O)NCC(=O)N[C@@H](CCCNC(=N)N)C(=O)N2` (GRCTRSYPPICFPD-OH; disulfide 3-11; lactam N-14) showed a Ki (Plasminogen [7]) of 549 nM, a Ki (Trypsin [8]) of 0.16 nM and a Ki (Prothrombin [9]) of 214 nM.
For `CC[C@H](C)[C@@H]1NC(=O)[C@@H]2CCCN2C(=O)[C@@H]2CCCN2C(=O)[C@H]([C@@H](C)CC)NC(=O)[C@H](CO)NC(=O)[C@H](CCCNC(=N)N)NC(=O)[C@H]([C@@H](C)O)NC(=O)[C@@H]2CSSC[C@H](NC1=O)C(=O)N[C@@H](CC(N)=O)C(=O)N1CCC[C@H]1C(=O)N[C@@H](CC(N)=O)C(=O)NCC(=O)N[C@@H]([C@@H](C)O)C(=O)N2` (cyclo(CNPNGTCTRSIPPI); disulfide 1-7), the inhibition (Plasminogen [15]) was 50%, the inhibition (Kallikrein-4 [2]) was “Active” and the Ki (Kallikrein-5) was 2.1 nM. The Ki (Kallikrein-7 [5]) was 16.8 nM, the inhibition (Homo sapiens) was 60% and the inhibition [12] was 47%. The Ki (Trypsin [16]) was 0.7 nM, the inhibition [6] was 41% and the inhibition [13] was 80%. It also gave an inhibition [11] of 85%.
